# Measured values pooled from the literature.
# Compare with care: the assays were run in different laboratories.
# MTNR1B: Melatonin receptor type 1B (MTNR1B, Homo sapiens, UniProt P49286)
# HTR1B: 5-hydroxytryptamine receptor 1B (HTR1B, Homo sapiens, UniProt P28222)
Compound,target,assay,setting,endpoint,value
CCC(=O)NC1Cc2ccccc2C(c2ccccc2)C1 (centres unmarked),MTNR1B,"GTPγS binding, agonist, radiometric",cell membranes,EC50,1.58 nM
COc1ccc2c(c1)C(=O)C1(CCc3ccccc31)O2 (centres unmarked),"Peptidyl-prolyl cis-trans isomerase NIMA-interacting 1 (PIN1, Homo sapiens, UniProt Q13526)","enzyme activity, inhibitor",,Ki,77000 nM
CCCCN1CCC(COC(=O)c2ccc(N)c(OCF)c2)CC1,HTR1B,"cell-free assay, radioligand",,Ki,> 10000 nM
Clc1ccc(CNc2cccc(-c3nnc[nH]3)c2)c(Br)c1,MTNR1B,cell-free assay,,Ki,1410 nM
O=C(NCCc1cccc2ccccc12)C1CCC1,MTNR1B,"ligand displacement, radioligand",cell membranes,Ki,~100 nM
C=CC(=O)Nc1cccc(CN2C(=O)N(c3c(Cl)c(OC)cc(OC)c3Cl)Cc3cnc(NCCCCN(CC)CC)nc32)c1,"Mitogen-activated protein kinase 7 (MAPK7, Homo sapiens, UniProt Q13164)","binding, competition with immobilised ligand",,Kd,160 nM
Cc1cc(Nc2cc3ncccc3c(N[C@@H]3C[C@H]4CC[C@@H](C3)N4CCC#N)n2)n[nH]1,"Cyclin-dependent kinase 7 (CDK7, Homo sapiens, UniProt P50613)","binding, competition with immobilised ligand",,Kd,860 nM
Cc1cc2nc3c(=O)[nH]c(=O)nc-3n(C[C@H](O)[C@H](O)[C@H](O)COP(=O)(O)OP(=O)(O)OC[C@H]3O[C@@H](n4cnc5c(N)ncnc54)[C@H](O)[C@@H]3O)c2cc1C,"Transformer-2 protein homolog beta (Homo sapiens, UniProt P62995)",binding,lysate,Kd,36 nM
CC(=O)NCCc1c(Cc2ccccc2)[nH]c2ccccc12,MTNR1B,"cAMP, antagonist, TR-FRET",,Kb,~100 nM
C=C1CC[C@@H]2[C@](C)(CO)[C@H](O)CC[C@@]2(C)[C@@H]1CCC1=CCOC1=O,"UDP-glucuronosyltransferase 2B7 (UGT2B7, Homo sapiens, UniProt P16662)","enzyme activity, inhibitor",pH 7.4,Ki,1500 nM
O=C1c2ccccc2CCN1CCCCN1CCN(c2cccc(Cl)c2Cl)CC1,HTR1B,"ligand displacement, radioligand",,Ki,73 nM
Nc1nc(NCc2ccc(Oc3ccccc3)cc2)nc(-c2c(F)cccc2CO)n1,MTNR1B,"cell-free assay, radioligand",,Ki,1100 nM
CC(C)c1ccc(CNc2cccc(-c3nnc[nH]3)c2)cc1,MTNR1B,cell-free assay,,Ki,3720 nM
CCc1ccc2scc(CCNC(C)=O)c2c1,MTNR1B,"cAMP, agonist, TR-FRET",,EC50,39.8 nM
